Where a chain is given by its changes, count along the chain named. In names and notes the source's numbering stands. Ends that are not written are not given here. Me2 = dimethylated (lysine)

Results on 15 molecules are retold here after article PMC2034471 (Nucleic Acids Research, 2007).

The subject of data set [1] is ScRad9[754–947]. Briefly: NMR titration of ScRad9[754–947] with histone peptides. In kind it is binding, Saccharomyces cerevisiae. Conditions: ^1H-^15N HSQC, 600 MHz; protein 0.2–0.5 mM; 50 mM MES pH 6, 50 mM NaCl. The essentials:
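15N-labelled protein (0.2–0.5 mM) in 50 mM MES pH 6, 50 mM NaCl, 1 mM EDTA, 1 mM NaN3, protease inhibitors, TSP reference. Methyl-lysine H3-K79 and H4-K20 tail peptides titrated to 9-, 7-, 5- or 2-fold molar excess. Weighted shift |Δδ1H| + 0.1×|Δδ15N| plotted against ligand concentration; Kd fitted from the curves.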

Data set [2] relates to rad9Δ cells complemented with rad9ΔTudor allele. Briefly: resistance of yeast cells to genotoxic stress, spot test. In kind it is cell-based, Saccharomyces cerevisiae. The settings on record: 10-fold serial dilutions on YPD plates with drug; versus wild-type RAD9. The essentials:
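The rad9Δ-L157 full RAD9 deletion strain carried a URA3 YCp50 plasmid: empty, wild-type RAD9 under its own promoter, or RAD9 lacking tudor aa 754–947. Overnight YPD cultures were diluted to OD 0.1 and grown 4–5 h. Tenfold dilutions were spotted on YPD ± camptothecin or 4-nitroquinoline 1-oxide, or plates given UV (120 J/m2) or X-rays (150 Gy, 2.5 Gy/min).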

Data set [3] relates to mouse 53BP1 tudor fragment (1463–1617). Put plainly: isothermal titration calorimetry. Conditions: 30°C; for Ka (ITC): 50 mM Tris/HCl pH 7.2, 50 mM NaCl, protein 18–33 µM, one-site model; for TΔS / ΔG / ΔH: ITC; for TΔS / ΔG: pH 7.2; for ΔH: pH 7.2, one-site model. Type of data set: binding. The essentials: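 Protein in the cell titrated with H4-K20me2 or H4K20me2-long peptide, generally 10–15 times more concentrated, both equilibrated in the same buffer, by automatic 5–10 µl injections. The first 2 µl injection was excluded. Peaks were integrated and baseline-corrected. Heat of dilution was taken from peptide injected into buffer. One-site fitting gave n, Ka and ΔH.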

Data set [4] has as its target Mm53BP1[1463–1617] (mouse) (UniProt P70399). Briefly: NMR titration.
Data set [5] in a line: aggregation / stability of Rad9 fragments in solution. Type of data set: physicochemical.
The subject of data set [6] is DNA. Briefly: surface plasmon resonance, DNA binding. Conditions: versus wild-type ScRad9[754–931]; data not shown.
Data set [7] concerns the target Mm53BP1[1463–1617] (mouse, UniProt P70399 1463-1617). Briefly: ITC.
In data set [8] the test system is single-stranded and double-stranded DNA. The settings on record: EMSA; human 53BP1; ref [33]; cited from earlier work.
The subject of data set [9] is H3 from calf thymus. Put plainly: GST-pulldown, binding to histone H3. The settings on record: calf thymus H3, immunoblotting after elution from beads; data not shown.
Data set [10] relates to histone H3. The settings on record: GST fusion; ref [16],[32]; cited from earlier work.
In data set [11] the test system is 146 bp double-stranded DNA. Put plainly: EMSA, 146 bp ds DNA. In kind it is binding. Conditions: DNA 26 nM, 2- to 128-fold molar excess of protein. Summed up: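 146 bp fragment made by PCR on a pUC(357.4) digest template and 5′-end labelled with 32P-ATP/T4 polynucleotide kinase at 37°C. Protein fragments incubated with labelled DNA for 2 h at 22°C in 50 mM Tris–HCl pH 8.0, 1 mM EDTA, 1 mM AEBSF, 1 mM DTT, 50 mM NaCl, 0.1% triton X-100. Resolved on pre-run 6% native polyacrylamide (29:1) in 0.5× TEG at 70 V. Complexes detected by autoradiography of dried gels at –80°C.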

Data set [12] deals with 10 bp oligonucleotide. Conditions: NMR; ref [15]; cited from earlier work.

As for KRHRK*ILRD [yeast H4K20me2], the “binding to ScRad9[754–947] (^1Hn and ^15N chemical shifts)” value in data set [1] was “cannot bind”.
On to `CC[C@@]1(O)C(=O)OCc2c1cc1n(c2=O)Cc2cc3ccccc3nc2-1` [camptothecin], for which the “sensitivity of rad9ΔTudor cells to DNA damage” value in data set [2] is given as “hypersensitivity to DNA damage which was particularly pronounced”.
For the molecule GKGGAKRHRK*VLRDNIQGK [H4-K20me2-long], in [3], the “Ka (ITC)” value turned out to be 110000 ± 16000 M⁻¹, the TΔS turned out to be 4.6 kcal/mol, the ΔG entry is “–6.9 kcal/mol” and the ΔH result is listed as “–2.3 ± 0.1 kcal/mol”.
Consider `O=[N+]([O-])c1cc[n+]([O-])c2ccccc12` [4-nitroquinoline 1-oxide], for which the “sensitivity of rad9ΔTudor cells to DNA damage” value in data set [2] was “hypersensitivity to DNA damage”.
On to H3-K79me2 peptide, for which the dissociation constant Kd in data set [4] came to 1500 µM.
Take KRHRK*VLRD [metazoan H4K20me2]: in data set [3], the “Ka (ITC)” value is 130000 ± 16000 M⁻¹, the TΔS was determined as 4.9 kcal/mol, the ΔG result is “–7.1 kcal/mol” and the ΔH result was “–2.2 ± 0.1 kcal/mol”. Moreover, the “binding to ScRad9[754–947] (^1Hn and ^15N chemical shifts)” value in data set [1] was “cannot bind”.

B1: ScRad9[754–931]: shorter fragment 754–931 of S. cerevisiae Rad9 (protein, UniProt P14737 754-931, looked up, fragment)
chain: GKDSKEQSYVFPEGIRTADNSFLSKDDIIFGNAVWCQYTWNYKFYPGILLEVDTNQDGCWIYFETGRSLTKDEDIYYLDIRIGDAVTFDGNEYVVVGLECRSHDLNIIRCIRGYDTVHLKKKNASGLLGKRTLIKALSSISLDLSEWAKRAKIILEDNEKNKGDAYRYLRHPIRGRKS
As to B1, the “aggregation propensity / rate relative to ScRad9[754–947]” value in data set [5] is given as “same aggregation propensity”.

B2: ScRad9[754–931,C789A,C812S,C853S] (protein, UniProt P14737 754-931, looked up, variant C789A C812S C853S)
chain: B1 chain with C36A, C59S, C100S
As for B2, in [6], the “DNA-binding capacity by surface plasmon resonance” value is “looses the DNA-binding capacity”. Besides, in data set [5], the “aggregation propensity / rate relative to ScRad9[754–947]” value is given as 1.5 times faster.
Take GKGGAKRHRKVLRDNIQGK (K* dimethylated (K20, tenth residue of the peptide)) [Metazoan H4-K20me2-long peptide]: in data set [7], the Ka turned out to be 110000 M⁻¹, the dissociation constant Kd is 8.8 µM, the dH was -2.3 ± 0.1 kcal/mol and the “stoichiometry N” value stood at 1.

B3: 1480–1616: human 53BP1 fragment 1480–1616 containing the tudor region (protein, UniProt Q12888 1480-1616, looked up, fragment)
chain: SSPGNSFVGLRVVAKWSSNGYFYSGKITRDVGAGKYKLLFDDGYECDVLGKDILLCDPIPLDTEVTALSEDEYFSAGVVKGHRKESGELYYSIEKEGQRKWYKRMAVILSLEQGNRLREQYGLGPYEAVTPLTKAAD
On to B3, for which the “interaction with DNA in vitro” value in [8] is “interact with single-stranded and double-stranded DNA in vitro”.

B4: GST-ScRad9[754–947]: GST fusion of ScRad9[754–947] (protein)
chain: GKDSKEQSYVFPEGIRTADNSFLSKDDIIFGNAVWCQYTWNYKFYPGILLEVDTNQDGCWIYFETGRSLTKDEDIYYLDIRIGDAVTFDGNEYVVVGLECRSHDLNIIRCIRGYDTVHLKKKNASGLLGKRTLIKALSSISLDLSEWAKRAKIILEDNEKNKGDAYRYLRHPIRGRKSMTNVLSPKKHTDDEKD
modifications: left off: GST, end not stated, kept
Turning to B4, in [9], the “H3 captured in GST-pull-down” value is listed as “not together”.
Consider KRHRK(Me2)VLRD [Metazoan H4-K20me2 peptide], for which, in data set [7], the Ka amounted to 130000 M⁻¹, the Kd was 7.7 µM, the dH is -2.2 ± 0.1 kcal/mol and the “stoichiometry N” value is 1.

B5: fragments 1319–1480: human 53BP1 fragment 1319–1480 containing the RG-rich stretch (protein, UniProt Q12888 1319-1480, looked up, fragment)
chain: TSLSAMHSSGSSGKGAGPLRGKTSGTEPADFALPSSRGGPGKLSPRKGVSQTGTPVCEEDGDAGLGIRQGGKAPVTPRGRGRRGRPPSRTTGTRETAVPGPLGIEDISPNLSPDDKSFSRVVPRVPDSTRRTDVGAGALRRSDSPEIPFQAAAGPSDGLDAS
In the case of B5, in data set [8], the “interaction with DNA in vitro” value is “interact with single-stranded and double-stranded DNA in vitro”.

B6: GST-ScRad9[750–917]: Rad9 construction reported by two different groups; stability by NMR tested here (protein, UniProt P14737 750-917, looked up, fragment)
chain: ETGSGKDSKEQSYVFPEGIRTADNSFLSKDDIIFGNAVWCQYTWNYKFYPGILLEVDTNQDGCWIYFETGRSLTKDEDIYYLDIRIGDAVTFDGNEYVVVGLECRSHDLNIIRCIRGYDTVHLKKKNASGLLGKRTLIKALSSISLDLSEWAKRAKIILEDNEKNKGD
modifications: GST tag
Consider B6, for which the NMR signal lost in data set [5] (after 2.5 h at 30°C) is 40%. In data set [10], the “capture of histone H3” value is given as “capture of histone H3”.

B7: Mm53BP1[1463–1617]: mouse 53BP1 fragment 1463–1617, tandem tudor region (protein)
chain: PFQAATGSSDGLDSSSSGNSFVGLRVVAKWSSNGYFYSGKITRDVGAGKYKLLFDDGYECDVLGKDILLCDPIPLDTEVTALSEDEYFSAGVVKGHRKESGELYYSIEKEGQRKWYKRMAVILSLEQGNRLREQYGLGPYEAVTPLTKAADISLD
For B7, the “interaction with 146 bp ds DNA by gel retardation” value in data set [11] was “could not detect any interaction”. In addition, the “affinity for 10 bp oligonucleotide, in words” value in [12] is “millimolar affinity interaction”.
